TAG inh – inhibitors of triacylglycerol accumulation. H9c2 cells, Nile Red lipid (TAG) fluorescence; cells loaded with 200 µM oleic acid. inhibition, % at 12.5 µM. 230,000 compounds, 0.66% hits. AID 651582;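 active = pattern-corrected inhibition of lipid staining of at least 50% with the nuclear-stain viability signal not falling by more than 50%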;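 also: 0% = DMSO wells and 100% = triacsin C control wells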
NTR1 ag – agonists of human neurotensin receptor NTR1 | 330,000 compounds, 0.17% hits | AID 493036 | P30989 | NTR1-U2OS beta-arrestin-GFP spot imaging, agonist mode | activation, % at 20 µM;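 active = activation at or above 40% of the spot to cytoplasm intensity ratio, with at least 20 cells analyzed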;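 also: 0% = DMSO without peptide and 100% = 100 nM NTR1 peptide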
Target sequence (P30989 whole entry, looked up): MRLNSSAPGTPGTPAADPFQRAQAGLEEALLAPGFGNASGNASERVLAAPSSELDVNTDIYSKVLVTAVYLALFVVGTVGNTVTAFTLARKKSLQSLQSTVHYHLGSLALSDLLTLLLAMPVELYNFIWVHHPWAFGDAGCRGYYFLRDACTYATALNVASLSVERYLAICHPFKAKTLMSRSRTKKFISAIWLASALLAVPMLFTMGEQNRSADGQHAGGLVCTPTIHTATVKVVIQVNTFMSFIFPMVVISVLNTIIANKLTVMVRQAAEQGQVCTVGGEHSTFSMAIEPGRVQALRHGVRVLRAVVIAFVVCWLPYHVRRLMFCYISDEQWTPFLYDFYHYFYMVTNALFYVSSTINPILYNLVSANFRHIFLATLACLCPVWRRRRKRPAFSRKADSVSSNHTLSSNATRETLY
TbMetRS inhib – blocks T. brucei methionyl-tRNA synthetase activity | purified T. brucei MetRS, ATP depletion, Kinase-Glo luminescence | inhibition, % at 11.9 µM | 360,000 compounds, 0.4% hits;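 active = inhibition above a per-plate cutoff of the control wells' mean inhibition plus 3 SD, cut at about 5.5% in these data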;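 also: 0% = DMSO wells median and 100% = median of wells with control inhibitor compound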
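Material: parasite MetRS enzyme / Replication: singlicate, one well per compound / Signal: luminescence of leftover ATP / Schedule: 2 h aminoacylation at 25 °C after 15 min preincubation / Medium: HEPES-MgCl2-KCl buffer plus DTT, spermine, BSA, pyrophosphatase / Doses: 11.9 µM single point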
aDG glyco act – increases alpha dystroglycan glycosylation; AID 624168; Pro5-aDG cells, alpha-DG glycosylation AlphaScreen (IIH6); 0% Pro5, 100% B10-LARGE cell signal; activation, % at 10 µM; 360,000 compounds, 0.22% hits;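 active = activation of at least 8% versus controls, or a plate z-score of at least 8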;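 also: Pro5 are CHO cells carrying HIG-tagged alpha-DG that lacks glycosylation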
MC4R antagonist – antagonists of human melanocortin 4 receptor (MC4R) | P32245 | inhibition, % at 6.5 µM | MC4R-expressing cells, MTII-stimulated cAMP, LANCE TR-FRET | 360,000 compounds, 0.48% hits;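 active = inhibition above its plate's cutoff, the mean of tested wells on that plate plus 3 SD, cut at about 29% in these data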;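 also: 0% = Melanotan II alone and 100% = Melanotan II plus saturating MCL0020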
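Material: U2OS-MC4R stable cell line | Reagent: Melanotan II challenge after compound preincubation | Doses: One concentration, 6.5 µM nominal | Incubation: 30-min compound preincubation, 1-h Melanotan II challenge, 1-h detection, room temperature | Signal: TR-FRET cAMP assay | Replicates: One well per compound, no replicates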
MC4R ag barr – human MC4R agonism via beta-arrestin | 360,000 compounds, 0.98% hits | activation, % at 8.9 µM | U2OS MC4R beta-arrestin complementation, luminescence; percent of melanotan II response, DMSO zero | P32245;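 active = activation above a per-plate cutoff, the mean activation of sample wells on that plate plus 3 SD, cut at about 8% in these data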
* = called active by the depositor; . = not tested or not shown. Shown are actives, neighbours in structure and some others; about 2.4% of the full set was active somewhere.

SMILES	TAG inh	NTR1 ag	TbMetRS inhib	aDG glyco act	MC4R antagonist	MC4R ag barr
COc1ccccc1N(C(=O)CCl)c1cn(C(C)=O)c2ccccc12	74*	6	0	0	6	8.6*
CCOC(=O)c1ccc(N2C(=O)c3n[nH]c(C)c3C2c2ccc(O)cc2)cc1 (centres undefined)	2	2	0	0	13	-2
Cc1ccc2nc(NC(=O)CSCc3ccccc3)sc2c1	-30	2	-2	1	-5	8.9*
COc1ccc(S(=O)(=O)Nc2cc(SCC(=O)O)c(O)c3ccccc23)cc1	.	-1	1	5.0*	-1	-3
COc1ccccc1N(Cc1ccccc1)S(=O)(=O)c1cccc(C(=O)NC2CC(C)(C)NC(C)(C)C2)c1	27	9	0	9.1*	7	-2
O=C(NCC(O)c1nc2ccccc2[nH]1)c1cc([N+](=O)[O-])ccc1F (centres undefined)	.	.	1	0	.	.
O=C(OCC(=O)N(CCc1ccccc1)Cc1ccccc1)c1cccc(O)c1	-4	5	0	0	5	-3
O=C1OCC2=C1C(c1ccc(F)cc1)c1cc3c(cc1N2)OCCO3 (centres undefined)	60*	.	0	0	-22	-2
CCn1c2ccccc2c2cc(NC(=O)CSc3nnnn3-c3ccccc3)ccc21	33	-1	1	-1	7	8.7*
Cc1cc(-n2c(SCC(=O)Nc3ccc(Br)cc3)nc3n[nH]c(C)c3c2=N)ccc1Cl	.	8	0	1	16	19*
O=C(/C=C/c1cccc(Cl)c1)c1ccc([N+](=O)[O-])o1	95	-1	0	0	34*	-4
O=C(N/N=C/c1cc(Br)ccc1O)c1ccncc1	56*	0	0	0	8	-3
C[C@@]12CCC=C[C@H]1[C@H](c1ccccc1Br)N(Cc1ccccc1)C2=O	-32	5	0	0	8	2
CC1(C(=O)Nc2cnc3ccccc3c2)CCN1Cc1ccc(-c2ccccc2)o1 (centres undefined)	-1	.	0	0	4	-1
C#CCOCCOCCOCCNc1nc(N2CCN(C(=O)CCCCCCCCCCNC(=O)[C@@H](CCSC)n3cc(CCO)nn3)CC2)nc(N2CCN(C(=O)CCCCCCCCCCNC(=O)[C@H](CCCN=C(N)N)n3cc(C[C@@H](C)CC)nn3)CC2)n1	-6	8	0	0	60*	0
Cc1cc(S(=O)(=O)N2CCOCC2)ccc1OCC(=O)Nc1ccc(F)cc1	.	-2	1	0	-4	-1
CN(C)CCNc1nc2sc3c(c2c(=O)n1CCc1ccccc1)CCCCC3	80*	3	0	0	3	4
CCOc1ccc(NC(=O)/C(C#N)=C\c2ccc(N3CCCC3)c(C)c2)cc1	-99	.	0	0	0	13*
O=C(Nc1ccc(S(=O)(=O)NC2=NCCCCC2)cc1)c1ccc([N+](=O)[O-])s1	93	5	0	8.4*	9	1
CCCCCc1c(-c2ccc(OC)cc2)ncn1CCc1ccccc1OC	.	.	-1	1	.	.
CCC(=O)NC(=S)Nc1cccc(Cl)c1N1CCCCC1	.	50*	-1	0	4	0
Cc1cc(C)c(NC(=O)c2ccccc2CCc2ccccc2)c(C)c1	.	4	0	0	0	29*
O=C(OCCOc1ccc(Br)cc1)c1ccc(Cl)nc1	1	0	0	0	26	9.2*
CCN1C(N(C)CCc2c[nH]c3ccccc23)=N[C@@H](c2cccc(C(F)(F)F)c2)C(C(=O)OC)=C1C	112*	15	0	1	3	2
CC(=O)c1ccc(-c2cnc3c(NC=O)cc(-c4cnn(C)c4)cn23)cc1	0	.	-1	0	-2	7
C#CCOCCOCCOCCNc1nc(N2CCN(C(=O)CCCCCCCCCCNC(=O)[C@H](CCCCN)n3cc(C)nn3)CC2)nc(N2CCN(C(=O)CCCCCCCCCCNC(=O)[C@@H]([C@H](C)O)n3cc(C)nn3)CC2)n1	-11	4	0	0	8	-1
COc1ccc(OC(F)(F)F)cc1CC1(C)C(=O)Nc2ccc(S(=O)(=O)NC3CCCCC3)cc21 (centres undefined)	21	.	0	0	8	4
COc1ccc(CN(CCC(c2ccccc2)c2ccc(OC(C)C)cc2)C(=O)CCl)cc1OC (centres undefined)	.	24	-1	0	26	21*
Cc1nc2nc(C)n(CCN3CCOCC3)c(=O)c2c(-c2cccc([N+](=O)[O-])c2)c1C(=O)CCCCCCCCCCN1CCC(c2ccccc2)(c2ccccc2)CC1	127*	.	-1	-1	23	0
COc1ccccc1CCC(=O)Nc1ccc2c(c1)c(=O)n(C)n2Cc1cccc(C(F)(F)F)c1	0	.	0	1	1	-1

Source: PubChem BioAssay (several laboratories)
